Results on two compounds are retold here after ChEMBL document CHEMBL4428077, “Synthesis and Biological Evaluation of N-((1-(4-(Sulfonyl)piperazin-1-yl)cycloalkyl)methyl)benzamide Inhibitors of Glycine Transporter-1” (J Med Chem, 2016).

Data set [1] has as its system Rattus norvegicus. The data set is described as follows: In vivo inhibition of glycine transporter-1 in Sprague-Dawley rat assessed as CSF glycine level at 30 mg/kg, po measured 2 hrs post dose by LC-MS/MS analysis relative to control. It is filed as functional. Further details: scale not given: the % may be the effect or the level left. The essentials:
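Drug-naive Sprague-Dawley rats, n = 5 per group, given acute oral doses of 0.4-160.9 μmol/kg (0.3-100 mg/kg). Vehicle was Solutol 5% in 20% Captisol / 25 mM PBS, pH 2. Killed 2 h post-dose. CSF glycine was quantified by LC-MS/MS with a deuterated-glycine standard and expressed as % vehicle control, mean ± SEM. Two-way ANOVA with Tukey test.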

A short description of data set [2]: Drug level in Sprague-Dawley rat CSF at 100 mg/kg, po measured 2 hrs post dose by LC-MS/MS analysis. The conditions noted are these: read-out: Drug uptake. The class given is ADME, organism-based, Cerebrospinal fluid. The essentials: (§1)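 Drug-naive Sprague−Dawley rats (n = 4−5/group) were dosed orally once in 5% Solutol plus 20% Captisol in 25 mM PBS, pH 2, and euthanized 2 h later by CO₂. CSF was drawn from the cisterna magna. Drug was measured in CSF, brain and plasma; data as mean ± SEM.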

In data set [3] the test system is Rattus norvegicus. In words: In vivo inhibition of glycine transporter-1 in po dosed Sprague-Dawley rat assessed as increase in CSF glycine level measured 2 hrs post dose by LC-MS/MS analysis. It is filed as functional. An outline of the steps: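 Drug-naive adult male Sprague-Dawley rats, n = 4-5 per group, given a single oral dose of 0.4, 1.5, 4.7 or 15.7 μmol/kg. Vehicle was 5% Solutol + 10% Captisol in 25 mM PBS, pH 2. At 2 h, rats were killed by CO₂. CSF (50-100 μL) was taken from the cisterna magna, and brain and plasma were also collected. Glycine was measured by LC-MS/MS against a deuterated-glycine internal standard. Results given as % vehicle control (vehicle 30 min post-dose), mean ± SEM. Two-way ANOVA with Tukey test.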

Data set [4] in a line: Drug level in Sprague-Dawley rat plasma at 100 mg/kg, po measured 2 hrs post dose by LC-MS/MS analysis. It is filed as ADME, organism-based. The essentials:
as §1

A short description of data set [5]: Drug level in cynomolgus monkey plasma at 10 mg/kg, po measured at 12 hrs post dose by LC-MS/MS analysis. It is filed as ADME, organism-based, Macaca fascicularis. An outline of the steps:
(§2)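 Cynomolgus monkeys (n = 3/group) fitted with subcutaneous CSF ports were dosed orally at 0.4−15.7 μmol/kg in 5% Solutol plus 20% Captisol in 25 mM PBS, pH 2. CSF (about 0.30 mL) and blood were sampled predose and at 0.5, 1, 2, 3, 4, 8, 12 and 24 h. Quantitation limit 1.0 ng/mL; mean ± SD.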

Data set [6] can be described thus: Drug level in cynomolgus monkey CSF at 10 mg/kg, po measured at 4 hrs post dose by LC-MS/MS analysis. The class given is ADME, organism-based, Macaca fascicularis, Cerebrospinal fluid. The conditions noted are these: read-out: Drug uptake. The essentials: as §2
The nature of data set [7]: Drug level in cynomolgus monkey plasma at 3 mg/kg, po measured at 4 hrs post dose by LC-MS/MS analysis. It is filed as ADME, organism-based, Macaca fascicularis.
The nature of data set [8]: Drug level in cynomolgus monkey CSF at 10 mg/kg, po measured at 3 hrs post dose by LC-MS/MS analysis. It is filed as ADME, organism-based, Macaca fascicularis, Cerebrospinal fluid. Conditions: read-out: Drug uptake. The essentials:
as §2

A short description of data set [9]: Ratio of drug level in Sprague-Dawley rat brain to plasma at 3 to 10 mg/kg, po measured 2 hrs post dose by LC-MS/MS analysis. Conditions: read-out: BPR. It is filed as ADME, organism-based. The essentials:
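Drug-naive male Sprague–Dawley rats (n = 4–5/group) were dosed orally in 5% Solutol/10% Captisol in 25 mM PBS, pH 2, and euthanized by CO2 2 h post-dose. CSF (50–100 μL) was taken from the cisterna magna, and brain and plasma were collected; drug was measured in each matrix. Quantitation limit 1.0 ng/mL.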

In data set [10] the target is Cytochrome P450 2C9 (Homo sapiens, UniProt P11712). The data set is described as follows: Inhibition of CYP2C9 (unknown origin). The class given is ADME.
Sequence of Cytochrome P450 2C9 (P11712 whole entry): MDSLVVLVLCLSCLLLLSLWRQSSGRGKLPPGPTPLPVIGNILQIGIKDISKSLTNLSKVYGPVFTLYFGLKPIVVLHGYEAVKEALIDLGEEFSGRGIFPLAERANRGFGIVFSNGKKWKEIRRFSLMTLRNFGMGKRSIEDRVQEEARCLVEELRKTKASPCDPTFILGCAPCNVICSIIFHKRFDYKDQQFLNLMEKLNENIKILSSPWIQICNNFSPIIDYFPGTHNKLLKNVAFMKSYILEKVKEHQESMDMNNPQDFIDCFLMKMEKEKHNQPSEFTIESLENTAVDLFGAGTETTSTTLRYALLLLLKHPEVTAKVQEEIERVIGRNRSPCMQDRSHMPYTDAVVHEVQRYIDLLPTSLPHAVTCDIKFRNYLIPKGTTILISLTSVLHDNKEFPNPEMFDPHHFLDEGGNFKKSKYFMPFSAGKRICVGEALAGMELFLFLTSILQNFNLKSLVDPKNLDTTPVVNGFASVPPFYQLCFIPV
Data set [11] can be described thus: Apparent permeability from basolateral to apical side in human Caco2 cells. It is filed as ADME, cell-based. The conditions noted are these: Caco-2. An outline of the steps: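 Caco-2 monolayer permeability measured in both the A-to-B and B-to-A directions and reported as P_app (×10⁻⁶ cm/s).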
Data set [12] can be described thus: Intrinsic clearance in human. It is filed as ADME.
The nature of data set [13]: Oral bioavailability in cynomolgus monkey at 5 mg/kg measured up to 24 hrs post dose by LC-MS/MS analysis. Conditions: in vivo. The class given is ADME, organism-based, Macaca fascicularis. The essentials:
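Three female cynomolgus monkeys per group; single oral dose of 7.8 μmol/kg in 5% Solutol in 20% Captisol, 25 mM PBS, pH 2 (5 mL/kg), with a separate IV arm at 1.5 μmol/kg in 5% DMSO/10% Solutol in saline, pH 6.5 (2 mL/kg). F = (AUC_INFpo × Dose_iv)/(AUC_INFiv × Dose_po); mean ± SD.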

Data set [14] can be described thus: Drug level in cynomolgus monkey plasma at 3 mg/kg, po measured at 1 hr post dose by LC-MS/MS analysis. The class given is ADME, organism-based, Macaca fascicularis.

With `Cl.Cn1cc(S(=O)(=O)N2CCN(C3(CNC(=O)c4ccc(C(F)(F)F)cc4Cl)CCC(F)(F)CC3)CC2)nn1`, in [1], the Activity is reported as 317.2%. For the same compound, the concentration at 2 h in data set [2] amounted to 7.6 nM; in data set [4], 334 nM. The ED200 in [3] was in the range of 1.6 to 4.8 µmol/kg.

Take `CC(NC(=O)c1ccc(C(F)(F)F)cc1Cl)C1(N2CCN(S(=O)(=O)c3cn(C)nn3)CC2)CCC(F)(F)CC1.Cl` (single isomer, unassigned; (+)): the concentration at 12 h in [5] worked out at 135 ng/mL. For the same compound, the concentration at 4 h in data set [6] is 8.4 ng/mL; in [7], 3.7 ng/mL. Also, the concentration at 3 h in data set [8] is 11.3 ng/mL. For the same compound, the Kp at 2 h in data set [9] lay within 0.1 to 0.2. The compound also yielded an IC50 in data set [10] above 7.2 µM. Moreover, in [11], the Papp B→A came out at 47.4 ×10⁻⁶ cm/s. The compound also came in with a CL in [12] of 4 microL/ml/min. Moreover, the bioavailability in data set [13] was 31%. Besides, the concentration at 1 h in data set [14] was 3.6 ng/mL.
